PolyA inh: inhibitors of polyadenylation in S. cerevisiae; 300,000 tested, 0.02% active; activity score, % at 12 µM; S. cerevisiae SKY197-pL101 polyadenylation reporter, beta-gal luminescence; efflux-impaired pdr1/pdr3 knockout yeast; score 100 = 6 SD above DMSO;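 active = lowest replicate activity score at least 50, where 100 means six control SD above control mean; inconclusive = lowest score under 50 but half or more replicates reach 50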;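 note: yeast exposed to compound for 9 h at 30 °C; higher score means more reporter readthrough which indicates perturbed polyadenylation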
Pemphigus Ab inh: inhibitors of pemphigus antibody binding to human desmoglein-3. P32926. DSG3-coupled beads, scFv-anti-DSG3-GFP binding, flow cytometry; stronger effect = lower value. binding (percent of control), % at 10 µM. 310,000 tested, 0.48% active;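 active = binding more than 3 SD below its plate's average and above zero; inconclusive = below that plate limit but binding exactly zero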;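 note: hits lower antibody fragment binding to DSG3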
NALP3 yeast inh: blocks the NALP3 inflammasome reconstituted in yeast | Yeast reconstituted NLRP3/ASC/caspase-1, beta-gal luminescence, 24 h | inhibition, % at 10 µM | 330,000 tested, 0.39% active | AID 2825;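 active = inhibition of 50% or more; inactive = inhibition below 50%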
Arr AP2 block: human beta-arrestin and AP2 interaction inhibition; inhibition, % at 10 µM; 340,000 tested, 0.31% active; FITC-arrestin peptide / GST-AP2 beads, flow cytometry; AP2 beta2 appendage carries R879A mutation;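 active = inhibition above a set limit, near 3 SD of compounds lacking own fluorescence, cut at about 54% in these data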
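System: GST-AP2 R879A glutathione beads; medium: PBS, Tween 20 0.05%, BSA 0.1%; reagent: fluorescein-tagged arrestin peptide at 50 nM final; schedule: pre-incubation 12 min, peptide binding 1 h, room temperature; detection: flow cytometry, FL1 (488/535 nm); read-out: inhibition as reduced fluorescein signal on beads, percent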
ALR inh: inhibitors of human sulfhydryl oxidase ALR; P55789; AID 485317; purified ALR, DTT oxidation, H2O2 HRP-luminol luminescence; inhibition, % (test concentration not listed); 290,000 tested, 3.8% active;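 active = mean replicate inhibition above about 79%, with every replicate also reaching it, limit read from the data; inconclusive = only one of the two criteria met; inactive = mean below limit and not every replicate reaching it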
Target sequence (P55789 whole entry, looked up): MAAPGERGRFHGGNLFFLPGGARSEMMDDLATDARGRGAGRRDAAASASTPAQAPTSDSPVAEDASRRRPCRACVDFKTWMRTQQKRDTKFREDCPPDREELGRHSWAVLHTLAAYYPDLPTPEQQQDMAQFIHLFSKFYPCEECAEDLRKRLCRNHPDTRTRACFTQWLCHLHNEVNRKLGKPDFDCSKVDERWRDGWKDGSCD
NALP1 inh: inhibitors of NALP1 inflammasome in yeast; 280,000 tested, 0.61% active; S. cerevisiae NALP1/ASC/caspase-1 growth, X-gal OD620, 72 h; inhibition, % at 10 µM; in the data active = inhibition mostly above about 24%, no sharp cut-off; inactive = mostly below about 32%
NALP3 confirm: confirmation of NALP3 inhibitors in yeast. shares compounds with NALP3 yeast inh. yeast expressing human NALP3, luminescence. inhibition, % at 10 µM. 1,300 tested, 81% active; in the data active = inhibition above about 48%
Casp1-ASC yeast: counter-screen for NALP3 inhibitors: yeast caspase-1-ASC | 1,000 tested, 66% active | yeast expressing Caspase-1-ASC, luminescence counter screen | AID 488784 | shares compounds with NALP3 yeast inh | inhibition, % at 10 µM
NALP3 retest: yeast NALP3 inhibition, confirmed on retest. shares compounds with NALP3 yeast inh. yeast expressing human NALP3, luminescence read-out. inhibition, % at 10 µM. 1,000 tested, 53% active. AID 488794
Each line names hits and unclear results; the compound was inactive in the other large screens (follow-up assays come after a bar, where shown); ! = not confirmed by another sample. This is a sample that favours compounds with a hit; in the whole collection about 4.6% have one here. Cut-off read from the data, not from the text of the source, unless noted: active = inhibition above about 50%; inactive = the rest.

OC(CN1C2=NCCN2c2ccccc21)c1ccc2c(c1)OCO2 (stereo unspecified)	NALP3 yeast inh 57.2 | NALP3 confirm 82.0 | Casp1-ASC yeast inactive | NALP3 retest inactive
Cc1ccc2oc(C(=O)N3CCCCCC3)c(C)c2c1	NALP3 yeast inh 53 | NALP3 confirm 62 | Casp1-ASC yeast 59 | NALP3 retest 52
O=C(CSc1nnnn1-c1ccc(Cl)cc1)N1CCc2ccccc2C1	NALP3 yeast inh 56 | NALP3 confirm 70 | Casp1-ASC yeast 78 | NALP3 retest 85
CCOC(=O)C1=Nc2ccccc2C1=[N+]=[N-]	NALP3 yeast inh 82, NALP1 inh 75 | NALP3 confirm 89 | Casp1-ASC yeast 97 | NALP3 retest 87
O=C(Nc1ccc(Cl)cc1)c1cc2c(cc1O)[nH]c1ccccc12	NALP3 yeast inh 53.0 | NALP3 confirm 77.0 | Casp1-ASC yeast 72.5 | NALP3 retest 91.3
Fc1ccc(NCc2nnc3n2CCCCC3)cc1	none
CCCSc1cc(NCCOC(C)=O)c([N+](=O)[O-])c2nonc12	none
COc1ccccc1-n1cc(-c2ccccc2)[nH]c1=S	none
N#C/C(=C\c1ccc(O)cc1)c1nc2ccccc2o1	NALP3 yeast inh 71 | NALP3 confirm 77 | Casp1-ASC yeast 85 | NALP3 retest 80
COc1ccc(NC(=O)COC(=O)CNC(=O)C2CCCCC2)cc1OC	none (no result: PolyA inh, NALP1 inh)
NCCNC[C@@H]1COC2(CCCCCCCCCCC2)O1	NALP3 yeast inh 59 | NALP3 confirm 74
Cc1ccc2nc(NC(=O)Cc3cccs3)sc2c1	NALP3 yeast inh 52 | NALP3 confirm 63 | Casp1-ASC yeast 51 | NALP3 retest 53
COc1ccc(CN2CCC[C@]3(N[C@H](c4ccccc4)[C@@H]4C(=O)N(C)C(=O)[C@@H]43)C2=O)cc1	none (no result: PolyA inh, NALP3 yeast inh, Arr AP2 block, ALR inh, NALP1 inh)
CCOC(=O)c1sc(=NC(=O)c2ccccc2)n(C)c1C	NALP3 yeast inh 63 (no result: ALR inh) | NALP3 confirm 75
O=C1c2cccc3c(Nc4ccccc4Cl)c([N+](=O)[O-])cc(c23)C(=O)N1CCO	NALP3 yeast inh 54.1 | NALP3 confirm 70.6 | Casp1-ASC yeast 56.1 | NALP3 retest 55.5
COc1cccc2cc(-c3nc4ccccc4[nH]3)c(=O)oc12	NALP3 yeast inh 57 | NALP3 confirm 54 | Casp1-ASC yeast inactive | NALP3 retest inactive
COc1ccc(COC(=O)c2cccc(S(=O)(=O)N3CCN(C(C)=O)CC3)c2)cc1	none (no result: NALP1 inh)
O=C(CSc1nc2ccccc2s1)CSc1nc2ccccc2s1	none
Cc1cccc(NC(=O)CSCC(=O)N2CCCc3ccccc32)c1	none (no result: ALR inh, NALP1 inh)
CCc1ccc(C(=O)NNc2cc(Cl)ccc2Cl)cc1	NALP3 yeast inh 65 | NALP3 confirm 66 | Casp1-ASC yeast 61 | NALP3 retest 60
Cc1csc2c(N3CCN(S(=O)(=O)c4ccc(Cl)cc4)CC3)ncnc12	NALP3 yeast inh 68 | NALP3 confirm 55 | Casp1-ASC yeast inactive | NALP3 retest inactive
Clc1ccc(OCCn2cnc3ccccc32)c(Cl)c1	NALP3 yeast inh 71 | NALP3 confirm 62 | Casp1-ASC yeast 77 | NALP3 retest 63
Cc1noc(/C=C/c2cccnc2)c1[N+](=O)[O-]	NALP3 yeast inh 80.1 | NALP3 confirm 87.3 | Casp1-ASC yeast 84.6 | NALP3 retest 54.2
CCCCOc1ccc(C(=O)NC)cc1	none
CCc1ccccc1NC(=O)c1cnn(-c2ccccc2)c1C	NALP3 yeast inh 51.6 | NALP3 confirm 73.5 | Casp1-ASC yeast 60.8 | NALP3 retest 55.6
CC(O)/C=C/c1ccc2ccccc2n1 (stereo unspecified)	NALP3 yeast inh 50 | NALP3 confirm 70 | Casp1-ASC yeast inactive | NALP3 retest inactive
C[C@]12CC[C@H](O)CC1=CCC1C2CC[C@@]2(C)C1CCC21OCCO1 (stereo partly specified)	NALP3 yeast inh 57 (no result: PolyA inh, NALP1 inh) | NALP3 confirm 63
OCCOCCN1CCN(C2=Nc3ccccc3Sc3ccccc32)CC1	none
Cc1c(C(=O)Nc2cccc(F)c2)cnn1-c1ccccc1	NALP3 yeast inh 55.4 | NALP3 confirm 71.6 | Casp1-ASC yeast 71.2 | NALP3 retest 64.1
NC(=O)c1ncn([C@@H]2O[C@H](CNCc3ccc(-c4cc(C(F)(F)F)ccc4Cl)o3)[C@@H](O)[C@H]2O)n1	none (no result: PolyA inh, NALP3 yeast inh, ALR inh, NALP1 inh)
O=C(Nc1cccc(Cl)c1)N1CCc2ccccc2C1	NALP3 yeast inh 65.9 | NALP3 confirm 84.8 | Casp1-ASC yeast 74.2 | NALP3 retest 75.0
Cc1ccc(NC(=O)Cc2csc(-c3ccccc3)n2)cc1F	NALP3 yeast inh 62 | NALP3 confirm inactive | Casp1-ASC yeast 53 | NALP3 retest 60
Cc1ccc(S(=O)(=O)N2CCC[C@H]2C(=O)NC2CCCCC2)cc1	none (no result: PolyA inh, NALP3 yeast inh, ALR inh, NALP1 inh)
COc1ccc2cc(-c3ccccc3)c(=O)oc2c1	NALP3 yeast inh 63 | NALP3 confirm 75 | Casp1-ASC yeast 68 | NALP3 retest 63
CC(NC(=O)c1ccccc1F)C12CC3CC(CC(C3)C1)C2 (stereo unspecified)	NALP3 yeast inh 51 (no result: NALP1 inh) | NALP3 confirm 60 | Casp1-ASC yeast 53 | NALP3 retest inactive
O=Cc1cn(-c2ccccc2)nc1-c1ccccc1	NALP3 yeast inh 60 | NALP3 confirm 72 | Casp1-ASC yeast 60 | NALP3 retest 53
Cc1ccc(-c2cnn(-c3cccc(C(F)(F)F)c3)c2N)cc1	NALP3 yeast inh 57 | NALP3 confirm 66 | Casp1-ASC yeast inactive | NALP3 retest inactive
CCOC(=O)N1CCN(C(=O)C2CCC(=O)N(Cc3ccccc3OC)C2)CC1 (stereo unspecified)	none (no result: PolyA inh, NALP3 yeast inh, Arr AP2 block, ALR inh, NALP1 inh)
Cc1ccc(C(=O)NC(=C(Cl)Cl)S(=O)(=O)c2ccc(Cl)cc2)cc1	NALP3 yeast inh 57 | NALP3 confirm inactive | Casp1-ASC yeast inactive | NALP3 retest inactive
COc1ccc(NC(=O)NNC(=O)c2ccc3ccccc3c2O)c(OC)c1	none
O=C(CC1CCCC1)N1CCN(S(=O)(=O)c2ccc(F)cc2)CC1	none (no result: PolyA inh, NALP1 inh)
O=C1NN=C(c2ccccc2)C1Cc1ccccc1 (stereo unspecified)	none (no result: PolyA inh, NALP3 yeast inh, ALR inh, NALP1 inh)
COc1ccc2sc(-c3ccc(SC)cc3)c(/C=C/c3ccc(OC)c(OC)c3)c2c1	none (no result: PolyA inh, NALP1 inh)
CC(=O)Nc1ccc(S(=O)(=O)NC2(C(F)(F)F)NC(=O)N(c3ccc(C)cc3)C2=O)cc1 (stereo unspecified)	none
COC(=O)c1ccccc1NC(=O)Nc1cnccn1	none
CN1CCN(Cc2nc3ccccc3c(=O)n2Cc2nc(-c3ccccc3F)cs2)CC1	none (no result: NALP3 yeast inh, ALR inh)
O=C(NC(=S)N(Cc1ccccc1)Cc1ccccc1)C1CCCCC1	none
CCOC(=O)C(=Cc1ccc(-n2cncn2)cc1)C(=O)OCC	NALP3 yeast inh 50.2 | NALP3 confirm 61.5 | Casp1-ASC yeast 56.7 | NALP3 retest inactive
